Experimental data reported in ChEMBL document CHEMBL2424657, “Identification of the KDM2/7 histone lysine demethylase subfamily inhibitor and its antiproliferative activity” (J Med Chem, 2013).
Calls of active or inactive are those of the source. The calls are words filed in the database; no cut-off is given here.

Experiments:
HeLa [1] = assay: Growth inhibition of human HeLa cells after 48 hrs by MTT assay; format: functional
How it was run: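 Cells were seeded at 5000/well in RPMI 1640 with 10% FBS and allowed to attach overnight, then exposed for 48 h at 37 °C in 5% CO2. MTT was added for 3 h, and the dye was solubilized in HCl–2-propanol and read at 560 nm (reference 750 nm).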

HeLa [2] = assay: Cell cycle arrest in human HeLa cells assessed as increase in G0/G1 phase after 24 hrs by FACS analysis; format: functional, cell-based
How it was run: (§1)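 HeLa or KYSE150 cells (5×10^5) were exposed for 24 h to 10 or 100 μM in RPMI 1640 with 10% FBS, then trypsinized. Cells were fixed in ice-cold 70% ethanol, PBS-washed and stained with propidium iodide (10 μg/mL) plus RNase A (0.2 mg/mL) for 30 min at 25 °C. Phase distribution was read by flow cytometry.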

[3] = target: T1, Lysine-specific demethylase 2A (Homo sapiens, UniProt Q9Y2K7); assay: Inhibition of KDM2A (unknown origin)
T1 sequence (Q9Y2K7 whole entry): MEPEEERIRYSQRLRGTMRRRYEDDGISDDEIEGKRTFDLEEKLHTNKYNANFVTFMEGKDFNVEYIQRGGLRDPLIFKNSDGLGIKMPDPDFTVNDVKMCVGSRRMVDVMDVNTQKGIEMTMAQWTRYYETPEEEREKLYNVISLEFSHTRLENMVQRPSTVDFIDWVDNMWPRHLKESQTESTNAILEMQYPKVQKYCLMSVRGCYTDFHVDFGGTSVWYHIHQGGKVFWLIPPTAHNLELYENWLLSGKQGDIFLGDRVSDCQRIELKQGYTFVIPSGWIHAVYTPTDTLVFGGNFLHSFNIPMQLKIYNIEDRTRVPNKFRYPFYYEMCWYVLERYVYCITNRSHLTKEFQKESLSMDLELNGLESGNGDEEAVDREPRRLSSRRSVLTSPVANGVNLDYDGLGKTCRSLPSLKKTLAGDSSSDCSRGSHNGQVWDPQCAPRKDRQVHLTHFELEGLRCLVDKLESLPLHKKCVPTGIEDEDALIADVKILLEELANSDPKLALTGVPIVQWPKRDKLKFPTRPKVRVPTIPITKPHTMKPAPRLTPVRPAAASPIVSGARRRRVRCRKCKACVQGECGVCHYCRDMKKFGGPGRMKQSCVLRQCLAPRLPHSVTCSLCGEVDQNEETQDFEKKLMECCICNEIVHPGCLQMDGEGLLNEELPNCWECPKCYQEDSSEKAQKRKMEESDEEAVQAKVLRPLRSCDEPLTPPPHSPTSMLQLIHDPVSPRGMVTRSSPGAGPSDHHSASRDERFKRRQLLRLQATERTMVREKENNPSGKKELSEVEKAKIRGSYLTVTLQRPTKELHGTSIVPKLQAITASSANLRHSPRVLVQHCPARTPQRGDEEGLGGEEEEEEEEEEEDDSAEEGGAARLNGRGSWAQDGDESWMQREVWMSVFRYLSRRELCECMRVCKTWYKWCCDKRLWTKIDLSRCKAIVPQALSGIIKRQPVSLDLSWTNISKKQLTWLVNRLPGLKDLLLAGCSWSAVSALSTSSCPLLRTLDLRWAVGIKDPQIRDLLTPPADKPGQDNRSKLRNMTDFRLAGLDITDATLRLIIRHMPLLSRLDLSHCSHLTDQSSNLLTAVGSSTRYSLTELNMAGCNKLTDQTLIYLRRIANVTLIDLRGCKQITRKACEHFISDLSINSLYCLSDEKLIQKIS

[4] = target: Lysine-specific demethylase 6A (Homo sapiens, UniProt O15550); assay: Inhibition of human recombinant KDM6A after 120 mins
Chain of Lysine-specific demethylase 6A (O15550 whole entry): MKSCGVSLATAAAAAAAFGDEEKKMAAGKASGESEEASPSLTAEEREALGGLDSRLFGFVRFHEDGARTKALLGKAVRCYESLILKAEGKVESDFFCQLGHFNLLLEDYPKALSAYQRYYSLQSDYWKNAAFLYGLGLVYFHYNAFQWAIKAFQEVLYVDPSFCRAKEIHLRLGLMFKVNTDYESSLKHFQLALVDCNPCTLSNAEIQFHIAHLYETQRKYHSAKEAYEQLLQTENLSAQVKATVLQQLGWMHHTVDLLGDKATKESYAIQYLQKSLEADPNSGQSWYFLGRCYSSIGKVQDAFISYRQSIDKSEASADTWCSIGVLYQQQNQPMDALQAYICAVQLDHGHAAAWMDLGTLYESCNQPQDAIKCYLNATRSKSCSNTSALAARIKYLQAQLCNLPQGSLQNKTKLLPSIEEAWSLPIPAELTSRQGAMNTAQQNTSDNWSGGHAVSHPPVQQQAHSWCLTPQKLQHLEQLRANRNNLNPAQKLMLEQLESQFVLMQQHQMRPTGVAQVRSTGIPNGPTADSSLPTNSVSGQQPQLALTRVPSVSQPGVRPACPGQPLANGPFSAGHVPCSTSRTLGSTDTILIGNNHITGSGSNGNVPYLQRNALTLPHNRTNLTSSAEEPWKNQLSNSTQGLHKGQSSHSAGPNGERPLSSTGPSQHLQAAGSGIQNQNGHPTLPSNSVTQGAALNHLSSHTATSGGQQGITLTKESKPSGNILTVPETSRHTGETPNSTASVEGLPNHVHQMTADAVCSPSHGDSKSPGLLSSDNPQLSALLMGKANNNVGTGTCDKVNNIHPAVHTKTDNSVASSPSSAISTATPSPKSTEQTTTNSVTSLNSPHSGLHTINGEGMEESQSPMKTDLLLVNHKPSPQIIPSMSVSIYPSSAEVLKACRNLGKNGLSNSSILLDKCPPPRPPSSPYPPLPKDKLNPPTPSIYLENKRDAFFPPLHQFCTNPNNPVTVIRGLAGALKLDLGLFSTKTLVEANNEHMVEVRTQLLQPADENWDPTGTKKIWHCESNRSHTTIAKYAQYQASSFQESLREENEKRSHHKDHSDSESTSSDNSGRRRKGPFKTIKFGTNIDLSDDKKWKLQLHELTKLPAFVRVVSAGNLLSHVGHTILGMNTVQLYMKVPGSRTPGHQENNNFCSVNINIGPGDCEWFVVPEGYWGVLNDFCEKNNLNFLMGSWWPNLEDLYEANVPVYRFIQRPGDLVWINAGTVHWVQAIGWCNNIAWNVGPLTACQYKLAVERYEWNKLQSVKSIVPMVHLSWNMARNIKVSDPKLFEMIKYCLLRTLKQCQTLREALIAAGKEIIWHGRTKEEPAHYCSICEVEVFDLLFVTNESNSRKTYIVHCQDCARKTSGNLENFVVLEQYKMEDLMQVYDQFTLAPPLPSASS

[5] = target: Lysine-specific demethylase 7A/7B (Homo sapiens) (UniProt Q9UPP1+Q6ZMT4); assay: Inhibition of KDM7A/7B in human KYSE-150 cells assessed as H3K27me2 level at GI50 after 24 hrs by Western blot analysis; format: cell-based
Chain of Lysine-specific demethylase 7A/7B (Homo sapiens) (Q6ZMT4 whole entry, looked up): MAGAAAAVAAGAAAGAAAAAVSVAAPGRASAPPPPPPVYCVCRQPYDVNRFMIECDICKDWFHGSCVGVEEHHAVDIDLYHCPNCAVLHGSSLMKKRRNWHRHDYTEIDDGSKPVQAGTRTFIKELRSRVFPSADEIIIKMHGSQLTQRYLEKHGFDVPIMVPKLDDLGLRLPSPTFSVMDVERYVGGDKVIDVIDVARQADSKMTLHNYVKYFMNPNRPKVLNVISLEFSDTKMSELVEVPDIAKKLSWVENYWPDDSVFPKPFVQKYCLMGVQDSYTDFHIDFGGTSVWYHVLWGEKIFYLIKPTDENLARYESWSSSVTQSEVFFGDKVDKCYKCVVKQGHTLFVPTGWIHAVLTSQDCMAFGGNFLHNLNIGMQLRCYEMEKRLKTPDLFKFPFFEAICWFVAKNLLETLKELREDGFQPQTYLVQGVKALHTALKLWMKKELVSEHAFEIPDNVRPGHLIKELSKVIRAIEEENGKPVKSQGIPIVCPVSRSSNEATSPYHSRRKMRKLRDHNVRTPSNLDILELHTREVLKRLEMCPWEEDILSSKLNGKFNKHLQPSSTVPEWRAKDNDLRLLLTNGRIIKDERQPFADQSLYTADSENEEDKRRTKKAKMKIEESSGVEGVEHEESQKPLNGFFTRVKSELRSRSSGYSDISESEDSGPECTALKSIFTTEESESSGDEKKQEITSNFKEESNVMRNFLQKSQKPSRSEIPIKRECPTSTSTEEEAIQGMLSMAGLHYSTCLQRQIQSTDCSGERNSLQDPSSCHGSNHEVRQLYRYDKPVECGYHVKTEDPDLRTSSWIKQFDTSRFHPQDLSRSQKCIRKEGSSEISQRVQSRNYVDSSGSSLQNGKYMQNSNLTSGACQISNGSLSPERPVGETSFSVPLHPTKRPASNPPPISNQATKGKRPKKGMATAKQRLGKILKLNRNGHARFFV
Chain of Lysine-specific demethylase 7A/7B (Homo sapiens) (Q9UPP1 whole entry, looked up): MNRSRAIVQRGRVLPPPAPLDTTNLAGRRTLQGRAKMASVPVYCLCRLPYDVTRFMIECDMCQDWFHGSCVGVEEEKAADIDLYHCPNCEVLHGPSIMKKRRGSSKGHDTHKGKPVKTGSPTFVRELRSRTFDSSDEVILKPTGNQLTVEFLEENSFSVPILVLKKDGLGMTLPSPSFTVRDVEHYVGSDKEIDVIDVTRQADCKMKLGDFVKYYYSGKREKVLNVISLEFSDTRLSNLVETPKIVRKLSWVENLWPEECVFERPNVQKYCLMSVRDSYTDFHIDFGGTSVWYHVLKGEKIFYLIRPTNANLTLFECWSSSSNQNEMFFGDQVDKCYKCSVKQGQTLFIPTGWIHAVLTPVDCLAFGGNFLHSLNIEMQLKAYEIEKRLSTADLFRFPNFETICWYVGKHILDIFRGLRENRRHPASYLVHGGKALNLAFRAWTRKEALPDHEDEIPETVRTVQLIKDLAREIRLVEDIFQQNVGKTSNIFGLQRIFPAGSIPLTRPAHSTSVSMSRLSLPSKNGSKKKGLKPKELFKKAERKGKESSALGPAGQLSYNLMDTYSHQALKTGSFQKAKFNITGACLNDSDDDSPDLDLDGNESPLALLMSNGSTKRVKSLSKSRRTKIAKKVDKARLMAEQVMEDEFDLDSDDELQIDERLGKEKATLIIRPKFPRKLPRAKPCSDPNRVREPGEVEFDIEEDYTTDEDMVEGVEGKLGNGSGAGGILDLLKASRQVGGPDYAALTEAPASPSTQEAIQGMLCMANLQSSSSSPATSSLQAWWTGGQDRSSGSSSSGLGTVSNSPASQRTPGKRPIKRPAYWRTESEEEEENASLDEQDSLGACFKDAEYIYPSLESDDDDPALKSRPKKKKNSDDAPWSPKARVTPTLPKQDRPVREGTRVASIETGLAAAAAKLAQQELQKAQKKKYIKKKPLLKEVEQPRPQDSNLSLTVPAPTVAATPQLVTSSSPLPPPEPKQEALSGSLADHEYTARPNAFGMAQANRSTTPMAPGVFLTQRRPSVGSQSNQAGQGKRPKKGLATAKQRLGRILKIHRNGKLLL
How it was run: (§2)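 Cells (5×10^5) were treated for 24 h in OPTI-MEM and lysed in SDS buffer. Equal protein amounts, set by Bradford assay, were resolved on 4–20% SDS-PAGE and blotted. Blots were probed with anti-H3K27me2 (1:1000) and anti-H3 (1:100000) as loading reference, detected with an HRP secondary antibody, and visualized by ECL.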

[6] = target: Lysine-specific demethylase 7A/7B (Mus musculus) (UniProt Q3UWM4+Q80TJ7); assay: Inhibition of KDM7A/7B in mouse N2a cells assessed as H3K27me2 level after 24 hrs by Western blot analysis; format: cell-based; how it was run: as §2
[7] = Cell cycle arrest in human KYSE-150 cells assessed as increase in G0/G1 phase after 24 hrs by FACS analysis; format: functional, cell-based; how it was run: as §1
[8] = target: T2, Lysine-specific demethylase 4C (Homo sapiens, UniProt Q9H3R0); assay: Inhibition of KDM4C (unknown origin) using H3K9me3 peptide and 2-oxoglutarate as substrate after 1 hr by FDH-coupled assay
T2 sequence (Q9H3R0 whole entry): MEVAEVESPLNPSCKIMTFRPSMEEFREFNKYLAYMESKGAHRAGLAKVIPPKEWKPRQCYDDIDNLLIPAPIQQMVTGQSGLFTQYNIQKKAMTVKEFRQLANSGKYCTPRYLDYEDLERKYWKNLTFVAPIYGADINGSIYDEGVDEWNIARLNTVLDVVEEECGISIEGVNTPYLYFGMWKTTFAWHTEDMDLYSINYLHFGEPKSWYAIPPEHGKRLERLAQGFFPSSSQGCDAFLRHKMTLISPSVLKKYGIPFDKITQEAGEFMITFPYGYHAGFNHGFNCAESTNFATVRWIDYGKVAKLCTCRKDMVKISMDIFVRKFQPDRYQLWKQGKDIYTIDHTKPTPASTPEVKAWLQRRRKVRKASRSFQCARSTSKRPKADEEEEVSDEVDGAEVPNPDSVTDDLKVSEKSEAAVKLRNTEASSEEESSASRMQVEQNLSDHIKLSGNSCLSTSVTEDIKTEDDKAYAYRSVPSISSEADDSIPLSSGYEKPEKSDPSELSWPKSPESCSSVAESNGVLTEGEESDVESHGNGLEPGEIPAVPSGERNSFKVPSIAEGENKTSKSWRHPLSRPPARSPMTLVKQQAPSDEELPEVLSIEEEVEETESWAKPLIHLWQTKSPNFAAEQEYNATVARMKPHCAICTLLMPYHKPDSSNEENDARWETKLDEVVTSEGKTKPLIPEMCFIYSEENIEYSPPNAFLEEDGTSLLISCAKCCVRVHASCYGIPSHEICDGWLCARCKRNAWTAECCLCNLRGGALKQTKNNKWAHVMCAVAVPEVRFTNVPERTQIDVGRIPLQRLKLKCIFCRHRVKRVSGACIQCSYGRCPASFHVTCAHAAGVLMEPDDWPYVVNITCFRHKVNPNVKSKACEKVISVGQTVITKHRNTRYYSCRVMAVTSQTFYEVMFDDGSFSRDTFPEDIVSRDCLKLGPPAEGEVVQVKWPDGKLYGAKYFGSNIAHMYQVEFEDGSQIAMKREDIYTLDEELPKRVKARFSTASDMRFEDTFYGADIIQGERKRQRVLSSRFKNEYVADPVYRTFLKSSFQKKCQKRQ

Row | GI50 (HeLa [1]) [µM] | IC50 [3] [µM] | IC50 [4] [µM] | inhibition [5] | inhibition [6] | IC50 [8] [µM] | SMILES | Activity (HeLa [2]) | Activity [7]
1 | 40 | 6.8 | > 100 | Active | Dose-dependent effect | 83 | O=C(O)CCN(O)C(=O)CCCCCCCCC1CC1 | Dose-dependent effect | Dose-dependent effect
2 | > 470 | 0.2 |  |  |  | 2.2 | CN(C)CCCCCCCCC(=O)N(O)CCC(=O)O |  | 
